An excerpt weighted towards active compounds, which were near 1.9% of everything screened.
Hck Nef HTS: human Hck-Nef kinase inhibition. 220,000 tested, 0.68% active. Recombinant Hck-YEEI plus Nef, Z-Lyte FRET kinase assay. inhibition, % at 20 µM. P08631. AID 463187;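 active = Hck-Nef kinase inhibition above about 50%, limit read from the data; inactive = inhibition below that limit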;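 note: 0% = DMSO with Hck plus Nef and 100% = Hck alone without Nef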
Runt-CBFb FRET: blocks binding of human RUNX1 Runt domain to CBFb. Cerulean-Runt/Venus-CBFb FRET ratio 530/480, 1 h. AID 1496. inhibition, % at 20 µM. Q01196+Q13951. 220,000 tested, 0.46% active;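 active = inhibition over about 50% at 20 µM in the single-dose screen, limit read from the data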;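 note: 0% = DMSO wells and 100% = excess unlabeled CBFb competitor control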
Target sequence (Q01196 whole entry, looked up, the tested form may be a part): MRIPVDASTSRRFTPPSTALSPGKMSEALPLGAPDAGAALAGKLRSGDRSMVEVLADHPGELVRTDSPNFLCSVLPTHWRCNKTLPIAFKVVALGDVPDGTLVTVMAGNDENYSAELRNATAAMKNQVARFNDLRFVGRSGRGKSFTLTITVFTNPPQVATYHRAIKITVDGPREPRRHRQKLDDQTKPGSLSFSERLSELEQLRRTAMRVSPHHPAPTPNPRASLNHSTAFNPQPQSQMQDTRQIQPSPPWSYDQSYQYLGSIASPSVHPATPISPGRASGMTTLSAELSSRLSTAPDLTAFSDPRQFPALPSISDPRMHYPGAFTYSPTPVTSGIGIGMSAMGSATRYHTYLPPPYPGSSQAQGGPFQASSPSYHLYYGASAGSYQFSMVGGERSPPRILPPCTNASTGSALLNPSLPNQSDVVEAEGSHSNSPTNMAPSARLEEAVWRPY
Target sequence (Q13951 whole entry, looked up, the tested form may be a part): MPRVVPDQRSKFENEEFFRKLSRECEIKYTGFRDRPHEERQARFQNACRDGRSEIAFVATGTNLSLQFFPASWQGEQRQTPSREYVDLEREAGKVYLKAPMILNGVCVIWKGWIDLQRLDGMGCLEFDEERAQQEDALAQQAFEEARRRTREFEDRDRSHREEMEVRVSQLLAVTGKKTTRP
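Assay system: Cerulean-Runt domain fusion protein, energy donor; Signal: fluorescence energy transfer, 422 nm excitation, 530/480 nm emission; Timing: 1 h compound exposure, room temperature; Control set: unlabeled CBFb; Medium: Tris buffer pH 7.5 with salts and BSA; Compound: single test concentration of 20 µM, 1% DMSO final; Probe or stimulus: Venus-CBFb 100 nM.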
Runt-SMMHC FRET: blocks binding of human RUNX1 Runt domain to CBFb-SMMHC; 220,000 tested, 0.74% active; Cerulean-Runt/Venus-CBFb-SMMHC FRET ratio 530/480, 1 h; Q01196+Q13951; inhibition, % at 20 µM; AID 1434;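 active = mean inhibition across duplicate retests at 20 µM reaching about 50%, limit read from the data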;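 note: 0% = DMSO wells and 100% = wells with excess untagged CBFb-SMMHC; inhibitors lower the FRET ratio by blocking Runt binding to CBFb-SMMHC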
RanGTP-Impb inh: disruptors of Ran-importin-beta complex formation – biochemical, FRET, CFP-Ran, YFP-importin-beta, homogeneous, primary screen | cell-free CFP-Ran/YFP-importin-beta FRET ratio | inhibition, % (concentration not given with the values) | 300,000 tested, 1.1% active;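 active = more than half of the replicate wells show a fall in the fluorescence ratio signal beyond about 16%, limit read from the data, passing the limit was not always enough; inconclusive = exactly half of the replicate wells pass the set limit; inactive = fewer than half of replicates pass the limit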;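 note: 0% = DMSO wells and 100% = Ran loaded with GDP instead of GTP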
Tb hexokinase: blocks Trypanosoma brucei hexokinase 1 activity | 220,000 tested, 0.11% active | inhibition, % at 10 µM | recombinant TbHK1, G6PDH-coupled NADH A340 | AID 1430;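 active = inhibition of 50% or more in the single-dose primary screen; inactive = inhibition below 50%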
* hit, by the source's call; ? = inconclusive; · = no result shown.

SMILES	Hck Nef HTS	Runt-CBFb FRET	Runt-SMMHC FRET	RanGTP-Impb inh	Tb hexokinase
Cc1csc(NC(=O)CSc2nc(C)cs2)n1	7.2	1.3	-7.1	3.6	3.6
O=C(N/N=C/c1c(O)n(Cc2ccccc2)c(=O)c2ccccc12)c1cccnc1	-25.4	36.0	87.1*	-0.3	4.9
CCC(C)NCCCCOc1ccc(Cl)cc1C (stereo not drawn)	4.3	-1.1	-3.7	0.4	0.5
O=C1CSC(=S)N1/N=C/c1cc(Br)ccc1O	·	·	·	-0.4	·
Cc1ccc2oc(C(=O)NCc3ncc(C)[nH]3)c(C)c2c1	·	·	·	2.9	·
CCC(C)n1c(=N)c(C#N)cc2c(=O)n3cc(C)ccc3nc21 (stereo not drawn)	27.8	·	·	4.6	-4.2
Cc1cc(N2CCOCC2)n2nc(C)c(-c3ccccc3)c2n1	1.4	85.7*	135.8	·	-21.6
O=C(CCn1nc(-c2ccc(Cl)cc2)c2ccccc2c1=O)Nc1cccnc1	19.1	-2.8	-2.8	0.5	-6.7
CN(C)S(=O)(=O)c1cccc(C(=O)NCc2ccco2)c1	6.4	1.6	2.5	-2.1	2.9
Cc1ccc(NC2=CC(=O)CC(C)(C)C2)cc1C	-1.1	-0.2	2.5	1.1	-17.3
N#Cc1c2ccc(OCC(=O)NCc3ccco3)cc2n2ccccc12	·	·	·	20.9*	·
O=C(N/N=C/c1c(O)n(-c2ccccc2Cl)c(=O)c2ccccc12)c1cccnc1	0.4	19.9	86.0*	2.5	-2.2
Cc1ccc(-n2c(C)cc(/C=N/NC(=O)Cn3c4ccccc4c(=O)c4ccccc43)c2C)cc1	38.3	105.5*	·	·	-6.8
COc1ccc(/C(O)=C2/C(=O)C(=O)N(CCN3CCOCC3)C2c2ccccn2)cc1 (stereo not drawn)	-1.2	6.4	8.2	·	-16.2
Cc1c2ccccc2nc2c(F)c(N(C)C)c(F)c(F)c12	-1.9	-6.3	-43.8	-5.0	-9.7
CN(Cc1ccccc1F)C(=O)COc1ccc(C(=O)c2ccccc2)cc1	·	·	·	3.1	·
CCOC(=O)c1c(C)nc2c(C)cccn12	-1.2	1.2	-3.4	3.3	-0.9
COc1cccc2c(=O)cn[nH]c12	3.0	-1.5	4.6	0.2	-22.4
O=C(O)CCNc1nc(-c2ccccc2)c2cc(Br)ccc2n1	·	·	·	19.9*	·
CCCCn1c(-c2ccc(OC)cc2)nc2c(=O)n(C)c(=O)[nH]c21	·	·	·	1.8	·
CCn1nc(NC(=O)c2ccco2)c2cc3ccccc3nc21	19.5	8.6	9.9	30.1*	-7.8
CCn1c(C)c(C(C)=O)c(N2CCN(c3ccc(OC)cc3)CC2)nc1=S	3.7	8.7	-38.7	83.8*	-11.4
O=C(O)c1c2c(nc3ccccc13)/C(=C/c1c(F)cccc1F)CCC2	·	·	·	75.0*	·
CCc1ccc(CN2CCC(n3nccc3NC(=O)c3ccccc3Cl)CC2)cc1	·	·	·	3.8	·
O=C(Nc1nc2c(s1)CN(Cc1ccccc1)CC2)C1CCC1	28.9	42.3	129.9*	1.9	-7.6
SMILES	Hck Nef HTS	Runt-CBFb FRET	Runt-SMMHC FRET	RanGTP-Impb inh	Tb hexokinase
COCCCn1c(=NC(C)=O)c(C#N)cc2c(=O)n3cccc(C)c3nc21	38.6	57.1*	81.7*	81.8*	-9.0
Cc1c(C#N)c(=O)oc2ccc3ccccc3c12	7.8	70.6*	97.3*	0.5	-8.7
COC(=O)c1nc(NC(=O)c2cc(OC)c(OC)c(OC)c2)n[nH]1	·	·	·	4.5	·
COc1cc2c(cc1OC)CN(CC(=O)Nc1cccc(C)c1)CC2	2.0	7.2	20.8	31.6*	-1.5
O=C(O)c1ccc(N/N=C/c2ccc(-c3ccccc3Cl)o2)cc1	66.7*	45.6	81.2*	54.2*	-20.0
CCCN1CCc2c(sc(NC(=O)C3CCN(S(=O)(=O)c4cccs4)CC3)c2C(N)=O)C1	·	·	·	151.2*	·
O=C(O)[C@H]1CCCC[C@H]1C(=O)Nc1ccc(S(=O)(=O)N2CCOCC2)cc1	·	·	·	16.6*	·
Fc1cnc(Cl)nc1NC1CCCCC1	·	·	·	0.4	·
C/C(=N/NC(N)=S)c1cc2ccc(O)cc2oc1=O	186.9*	9.5	83.7*	152.4*	-24.7
